# The list is not random: actives were taken first. Their share in the collection is about 6.6%.
# HEK293 NFkB inh: inhibitors of PMA/ionomycin-induced NF-kB reporter, primary screen, antigen receptor NF-kB inhibitor project, cell-based, HEK-293 luciferase reporter, luminescence; AID 465, 2006; HEK-293 NF-kB luciferase reporter; inhibition, % at 3 µM; 0.21% of 62,000 active;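 active = inhibition above the mean of all tested compounds plus 3 SD, cut at about 40% in these data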
#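 Material: HEK-293 cells with stable firefly luciferase reporter driven by four HIV NF-kB elements / Also added: PMA plus ionomycin mix as NF-kB-activating stimulus / Compound dosing: 3 µM once, 0.30% DMSO / Times: 1 h pretreatment, 16 h stimulation, 37 °C / Signal: luminescence / Evaluation: per-plate % inhibition versus controls / Benchmarks: DMSO and 10 µM reference inhibitor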
# M1 antag: antagonists of rat M1 muscarinic receptor. CHO-M1 cells, Fluo-4 calcium, ACh EC80 antagonist mode; active compounds read low. B-score at 10 µM. 3.4% of 64,000 active. AID 628, 2007;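 active = calcium fluorescence response, raw or row-and-column corrected B-score, differing from the plate sample mean either way at a set confidence level, mostly lower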
# Target sequence (P08482 whole entry, looked up): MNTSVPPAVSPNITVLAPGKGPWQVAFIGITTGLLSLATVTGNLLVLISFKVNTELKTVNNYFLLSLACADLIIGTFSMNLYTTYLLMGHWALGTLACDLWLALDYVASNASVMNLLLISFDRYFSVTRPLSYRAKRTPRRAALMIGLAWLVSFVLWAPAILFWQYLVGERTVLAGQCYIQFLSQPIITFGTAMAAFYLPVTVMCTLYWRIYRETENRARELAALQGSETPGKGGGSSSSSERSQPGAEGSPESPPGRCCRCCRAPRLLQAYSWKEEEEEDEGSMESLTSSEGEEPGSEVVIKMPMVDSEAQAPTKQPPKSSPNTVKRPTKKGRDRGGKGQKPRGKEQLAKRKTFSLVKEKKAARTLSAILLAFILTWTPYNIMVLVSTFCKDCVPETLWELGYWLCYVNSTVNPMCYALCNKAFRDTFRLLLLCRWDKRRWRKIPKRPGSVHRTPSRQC
# BAP1 block: inhibitors of BAP1 deubiquitinase, primary screen, biochemical, Ub-AMC fluorescence, kinetic | AID 436, 2006 | Ubiquitin carboxyl-terminal hydrolase BAP1 (Homo sapiens), Q92560 | calls only at 20 µM | recombinant BAP1, Ub-AMC hydrolysis fluorescence kinetic; active compounds read low | 0.48% of 72,000 active;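 active = activity remaining at or below 50% of control, provided the compound also passes the data quality filters; inactive = the rest, including low values that fail the filters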
# HER2 expr 66K: inhibitors of Her2 protein expression, primary screen, SKBR-3 cells, AlphaScreen, 66K library; Receptor tyrosine-protein kinase erbB-2 (Homo sapiens), P04626; SKBR-3 HER2 protein level, 18-24 h; active compounds read low; HER2 level % of control, % at 10 µM; 0.69% of 65,000 active;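 active = HER2 level under 5% of the carrier-only control; inconclusive = no clear call, values can overlap the other calls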;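 also: lower value means stronger loss of Her2 protein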
# JNK3 blocker: JNK3 kinase activity inhibitors, primary screen, biochemical, human, purified enzyme | HTS | Mitogen-activated protein kinase 10 (Homo sapiens), P53779 | inhibition, % at 8 µM | 0.61% of 60,000 active | AID 746, 2007; in the data active = inhibition above about 17%
# M1 ag: M1 muscarinic receptor agonists, primary screen, CHO-M1 cells, Fluo-4 calcium, agonist mode; Muscarinic acetylcholine receptor M1; Fluo-4 calcium fluorescence; active compounds read high; B-score at 10 µM; 3% of 64,000 active; AID 626, 2007;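 active = fluorescence rise, raw or as B-score row- and column-corrected plate score, outside the 99.7% band of its plate's samples, either direction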
# M1 ag confirm: rat M1 muscarinic receptor agonists, confirmation, CHO-M1 cells, Fluo-4 calcium, duplicate retest; shares compounds with M1 ag; Fluo-4 calcium fluorescence, agonist mode; actives lie on both sides; fluorescence change (max-min) at 10 µM; 19% of 1,700 active;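 active = fluorescence change differs from the solvent-only DMSO control mean at a set confidence level in both duplicate runs; inconclusive = differs from solvent-only control mean in just one of two runs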;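 also: an EC20 dose of acetylcholine follows compound addition during the same imaging run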
# M4 ag counter: agonist activity at rat M4 receptor, confirmation, counter-screen for M1 allosteric modulator project, cell-based, agonist mode; shares compounds with M1 ag; 9% of 1,700 active; CHO M4/Gqi5 cells, Fluo-4 calcium fluorescence; actives lie on both sides; fluorescence change (max-min) at 10 µM; AID 1741, 2009;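 active = fluorescence change differing from the plate's solvent-only control wells at 99.7% confidence in both duplicates, whether higher or lower; inconclusive = differs from solvent controls in only one of two duplicates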
# Numbers stand for hits; n = inactive; u = inconclusive; x = no result given.
SMILES,HEK293 NFkB inh,M1 antag,BAP1 block,HER2 expr 66K,JNK3 blocker,M1 ag,M1 ag confirm,M4 ag counter
CC(C)c1cc(=O)oc2c3c4c(cc12)CCCN4CCC3,n,n,x,n,n,106,612,614
CCN(CC)C(=O)COc1ccc(-c2ccccc2)cc1,n,n,n,n,n,n,x,x
Cc1cc(-n2c(C)cc(C(=O)COc3ccc4ccc(=O)oc4c3)c2C)no1,n,n,x,n,n,6.2,u,n
O=C(c1ccc(F)cc1)N1CCc2ccccc2C1,x,x,n,x,x,x,x,x
CCC(=O)N1CCN(c2ccc(NC(=O)c3cc4ccccc4o3)cc2Cl)CC1,n,-1.9,n,n,n,4.5,n,n
CCCc1nc(SCc2cccnc2)c2c(=O)n(C)c(=O)n(C)c2n1,n,-1,n,n,n,2.6,-25,-81
COc1ccc2cc3cc(C(=O)NCc4ccc5c(c4)OCO5)oc3nc2c1,n,n,x,n,n,2.1,u,n
CC(=O)c1sc2nc(-c3cccs3)cc(C(F)(F)F)c2c1N,n,n,n,-2.8,n,98,123,n
O/N=C1\CCc2cc(Cl)ccc21,x,n,n,n,n,5.48,n,n
COc1ccccc1N1CCN(Cc2nc(N)nc(Nc3ccc(C)c(Cl)c3)n2)CC1,n,n,n,n,n,3.3,u,u
COc1cccc(N2CCN(Cc3nc(N)nc(Nc4ccccc4)n3)CC2)c1,n,n,n,n,n,6.3,n,n
O=C(NCc1n[nH]c(=S)n1Cc1ccccc1)c1cccs1,x,x,n,x,x,x,x,x
COc1ccc(-c2[nH]c(-c3ccc(F)cc3)nc2SCC(=O)NCc2ccco2)cc1OC,n,n,n,n,n,n,x,x
N#Cc1ccccc1CSc1nc(N2CCCCC2)nc(N2CCCCC2)n1,n,n,n,n,n,7.4,n,n
Cc1ccc2[nH]c3c(N4CCOCC4)ncnc3c2c1,x,n,x,n,n,n,x,x
N#CC(C(=O)NCc1ccco1)c1nc2ccccc2nc1N1CCOCC1 (configuration not stated),n,n,x,n,n,n,x,x
O=C(O)c1ccc(N=CC=Cc2ccc([N+](=O)[O-])cc2)cc1,x,x,n,x,x,x,x,x
Cc1ccccc1OCC(=O)Nc1ccc(N2CCN(S(C)(=O)=O)CC2)cc1,n,n,n,n,n,n,x,x
COc1ccc(C2C(C#N)=C(N)SC(N)=C2C#N)cc1OC,x,n,n,n,22.2,38.1,n,n
CC1=C(C#N)C(=O)N(C)C(C)(C)C1,n,n,n,n,n,19,n,n
COc1cccc(C(=O)Nc2cc3ccccc3cc2NC(=O)c2cccc(OC)c2)c1,x,x,n,x,x,x,x,x
COC(=O)c1ccccc1NC(=O)c1ccco1,n,n,n,n,n,n,x,x
O=C(OCc1cccs1)c1ccccc1NS(=O)(=O)c1ccc2c(c1)OCCO2,n,n,n,n,n,4,n,n
CCOc1ccc(OCC)c(NC(=O)CNS(=O)(=O)c2cccs2)c1,n,n,x,n,x,n,x,x
CN1CC=C2C(C#N)=C(N)C(C#N)(C#N)C(Cc3ccccc3)C2C1 (configuration not stated),n,n,n,n,n,30,98,n
SMILES,HEK293 NFkB inh,M1 antag,BAP1 block,HER2 expr 66K,JNK3 blocker,M1 ag,M1 ag confirm,M4 ag counter
CC(C)(C)OC(=O)N1CC=C2C(C#N)=C(N)C(C#N)(C#N)[C@H](c3cccnc3)[C@H]2C1,x,n,n,n,n,n,x,x
O=C(Nc1ccc2sccc2c1)c1ccc(S(=O)(=O)N2CCCc3ccccc32)cc1,x,x,n,x,x,x,x,x
CCOC(=O)C1CCCN(Cc2cc(Br)c(OC)cc2OC)C1 (configuration not stated),n,n,n,n,n,7.86,n,u
COC(=O)c1c(=O)n(O)c2ccc(OC)cc2[n+]1[O-],n,n,n,n,n,19,117,96
Cc1c(OCC(=O)OC(C)(C)C)ccc2c3c(c(=O)oc12)CCC3,n,n,x,n,n,n,x,x
COc1ccc2c(c1)[nH]c1c(=O)n(CCN3CCCC3)cnc12,n,n,n,n,n,2.19,u,n
O=C(CN1c2cccc3cccc(c23)S1(=O)=O)NCc1ccc2c(c1)OCO2,n,-4,n,n,n,21,n,n
CC(C)(C)C(=O)c1sc(Nc2ccccc2)nc1N,n,n,n,n,n,3.1,u,n
O=C(c1nc(-c2ccccc2)n(-c2ccccc2)n1)N1CCN(S(=O)(=O)c2ccccc2)CC1,n,-3.8,n,n,n,3.8,n,u
CC1CCN(CCC(=O)N2CCCc3c2c(=O)oc2ccc(O)cc32)CC1,n,n,n,n,n,n,x,x
CCOc1ccc(C(=S)N2CCCCC2)cc1OC,x,x,n,x,x,x,x,x
Cn1c(C(=O)NC2CCCC2)cc2c(=O)n(C)c3ccccc3c21,n,n,n,n,n,4.1,-39,n
Clc1ccc(-n2nnnc2-c2ccccc2)cc1,n,n,x,n,n,3.3,-26,n
CCc1ccc(S(=O)(=O)NCc2cn3c(C)csc3n2)s1,n,n,n,n,n,-3.1,n,n
Cc1ccc(OCc2nnc(SCc3nc4ccccc4[nH]3)n2Cc2ccco2)cc1,n,n,n,n,n,5.52,u,n
COc1ccc(C(C)=O)cc1COC(=O)c1cccc(N(C)C)c1,n,n,n,n,n,n,x,x
Cc1ccc(S(=O)(=O)N2CCN(C3CC(=O)N(Cc4ccccc4)C3=O)CC2)cc1C (configuration not stated),n,n,n,n,n,n,x,x
N#Cc1cn(CC(=O)NCc2cccnc2)c2ccccc12,n,n,n,n,n,n,x,x
Cc1cccc(N2CCN(C(=O)c3cc4c(=O)n(C)c5ccccc5c4n3C)CC2)c1C,n,n,n,n,n,n,x,x
COC(=O)c1oc2ccc(Br)cc2c1NC(=O)CCN1CCOCC1,n,n,n,n,n,n,x,x
CCCCNc1cc(C)nc(NCc2ccccc2)n1,n,-3.25,n,n,n,6.43,n,n
CCOC(=O)c1c(NC(=O)c2ccc(S(=O)(=O)N3CCOCC3)cc2)sc2c1CCN(C)C2,n,n,n,n,x,n,x,x
CCOc1ccc(CC(=O)Nc2c(C(N)=O)oc3ccc(Br)cc23)cc1OCC,n,n,n,x,n,3.1,n,n

# From PubChem BioAssay
